Measured values from ChEMBL document CHEMBL1124652, “Resolved 6,7,8,9-tetrahydro-N,N-dimethyl-3H-benz[e]indol-8-amine: central dopamine and serotonin receptor stimulating properties” (J Med Chem, 1989).
The source made the active and inactive calls. The rule behind the calls is not given here.

How the values were obtained:
Rattus norvegicus [1] = experiment: Effect of compound on 5-Hydroxy transaminase accumulation upon subcutaneous administration in the limbic system of rat brain; I - inactive at highest dose (50 umol/kg); assay type: functional, organism-based
Rattus norvegicus [2] = experiment: Effect on Dopa accumulation upon subcutaneous administration in the corpus striatum of rat brain; assay type: functional; details: sc
Rattus norvegicus [3] = experiment: Effect on Dopa accumulation upon subcutaneous administration in the limbic system of rat brain; assay type: functional; details: sc
Rattus norvegicus [4] = experiment: Effect of compound on 5-Hydroxy transaminase accumulation upon subcutaneous administration in the corpus striatum of rat brain; I - inactive at highest dose (50 umol/kg); assay type: functional, organism-based
Rattus norvegicus [5] = experiment: Effect of compound on 5-Hydroxy transaminase accumulation upon subcutaneous administration in the hemisphere of rat brain; I - inactive at highest dose (50 umol/kg); assay type: functional, organism-based
Rattus norvegicus [6] = experiment: Effect on Dopa accumulation upon subcutaneous administration in the hemispheres of rat brain; I - inactive at highest dose (50 umol/kg); assay type: functional, organism-based
D(2) dopamine receptor [7] = molecular target: T1, D(2) dopamine receptor (Rattus norvegicus, UniProt P61169); experiment: In vitro binding activity against Dopamine receptor D2 from homogenized rat brain, using [3H]spiperone as the radioligand
T1 sequence (P61169 whole entry): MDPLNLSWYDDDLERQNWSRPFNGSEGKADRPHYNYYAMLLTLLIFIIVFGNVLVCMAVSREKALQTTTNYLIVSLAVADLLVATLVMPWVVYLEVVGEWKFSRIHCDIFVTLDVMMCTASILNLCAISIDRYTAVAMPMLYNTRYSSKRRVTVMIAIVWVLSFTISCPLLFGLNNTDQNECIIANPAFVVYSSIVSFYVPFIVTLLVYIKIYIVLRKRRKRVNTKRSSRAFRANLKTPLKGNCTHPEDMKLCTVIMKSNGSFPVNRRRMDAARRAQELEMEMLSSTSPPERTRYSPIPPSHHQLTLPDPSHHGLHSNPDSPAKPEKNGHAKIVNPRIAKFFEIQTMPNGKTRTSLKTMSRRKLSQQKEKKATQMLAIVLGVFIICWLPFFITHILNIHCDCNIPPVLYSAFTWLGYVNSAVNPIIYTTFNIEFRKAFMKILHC
Procedure, shortened: (§1)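 Rat striatal membranes in 50 mM potassium phosphate buffer (pH 7.4 at 25 °C), pellets homogenized in 1300 volumes. Incubated with 0.5 nM [3H]spiperone (3 mg original tissue) for 10 min at 37 °C, then terminated by rapid vacuum filtration and counted by liquid scintillation. Nonspecific binding defined with 10 μM 6,7-ADTN; specific binding 70-80% of total.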

D(1A) dopamine receptor [8] = molecular target: T2, D(1A) dopamine receptor (Rattus norvegicus, UniProt P18901); experiment: In vitro binding activity against dopamine D1 receptor from homogenized rat brain, using [3H]SCH-23390 as the radioligand
T2 sequence (P18901 whole entry): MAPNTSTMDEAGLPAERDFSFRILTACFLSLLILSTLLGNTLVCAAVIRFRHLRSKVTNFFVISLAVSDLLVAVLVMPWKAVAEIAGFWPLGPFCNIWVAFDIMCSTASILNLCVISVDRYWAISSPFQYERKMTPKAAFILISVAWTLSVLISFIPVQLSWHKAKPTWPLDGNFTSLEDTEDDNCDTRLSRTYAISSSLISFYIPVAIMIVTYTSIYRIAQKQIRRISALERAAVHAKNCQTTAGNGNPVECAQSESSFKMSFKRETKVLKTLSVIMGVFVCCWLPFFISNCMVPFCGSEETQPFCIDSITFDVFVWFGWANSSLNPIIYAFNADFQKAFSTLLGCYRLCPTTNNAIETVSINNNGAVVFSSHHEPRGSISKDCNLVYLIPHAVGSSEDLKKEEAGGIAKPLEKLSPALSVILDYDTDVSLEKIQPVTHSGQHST
Procedure, shortened: (§2)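 Rat striatal membranes prepared in 50 mM potassium phosphate pH 7.4 and centrifuged at 25000g. Incubated with 0.2 nM [3H]SCH 23390 (1 mg original tissue) for 60 min at 30 °C, then separated by rapid filtration. Specific binding defined with 1 μM cis-(Z)-flupentixol.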

D(1A) dopamine receptor [9] = molecular target: T2, D(1A) dopamine receptor; experiment: In vitro binding activity against dopamine receptor D1 from homogenized rat brain, using [3H]SCH-23390 as the radioligand.; procedure, shortened: as §2
Rattus norvegicus [10] = experiment: Effect of compound on 5-Hydroxy tryptamine accumulation upon subcutaneous administration in the corpus striatum of rat brain; assay type: functional; details: sc
Rattus norvegicus [11] = experiment: Effect of compound on 5-Hydroxy tryptamine accumulation upon subcutaneous administration in the hemisphere of rat brain; assay type: functional; details: sc
Rattus norvegicus [12] = experiment: Effect of compound on 5-Hydroxy tryptamine accumulation upon subcutaneous administration in the limbic system of rat brain; assay type: functional; details: sc
Rattus norvegicus [13] = experiment: Effect on Dopa accumulation upon subcutaneous administration in the hemispheres of rat brain (partial response); assay type: functional; details: sc
Rattus norvegicus [14] = experiment: Effect on motor activity in rats at a dose of 2 uM/Kg; assay type: functional
Rattus norvegicus [15] = experiment: Effect on Dopa accumulation upon subcutaneous administration in the hemispheres of rat brain; assay type: functional; details: sc
Rattus norvegicus [16] = experiment: Effect on motor activity in rats at a dose of 12.5 uM/Kg; assay type: functional
Rattus norvegicus [17] = species: Rattus norvegicus; experiment: […]; assay type: functional, organism-based; details: Striatum
Rattus norvegicus [18] = experiment: Effect on Dopa accumulation upon subcutaneous administration in the limbic system of rat brain; I - inactive at highest dose (50 umol/kg); assay type: functional, organism-based
Rattus norvegicus [19] = experiment: Effect of compound on 5-Hydroxy transaminase accumulation upon subcutaneous administration in the hemisphere of rat brain; assay type: functional; details: sc
Procedure, shortened: (§3)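 Male Sprague-Dawley rats (200-300 g) were dosed subcutaneously at 5 mL/kg with neutral-pH solutions. Dose-response curves used four to six dose levels (n = 4) per substance and per brain area, up to 50 μmol/kg. 5-HTP was measured in dissected brain regions by HPLC with electrochemical detection, and ED50 values were derived from the curves.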

Rattus norvegicus [20] = experiment: Effect of compound on 5-Hydroxy transaminase accumulation upon subcutaneous administration in the limbic system of rat brain; assay type: functional; details: sc; procedure, shortened: as §3
Rattus norvegicus [21] = experiment: Effect of compound on 5-Hydroxy transaminase accumulation upon subcutaneous administration in the corpus striatum of rat brain; assay type: functional; details: sc
Procedure, shortened: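 Male Sprague-Dawley rats (200-300 g) received the compound subcutaneously at 5 mL/kg in neutral-pH solution, at four to six dose levels up to 50 μmol/kg (n = 4 per dose). 5-HTP in the corpus striatum was measured by HPLC with electrochemical detection. A separate dose-response curve per substance and brain area gave ED50 values.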

[22] = molecular target: T3, 5-hydroxytryptamine receptor 1A (Rattus norvegicus, UniProt P19327); experiment: In vitro binding activity against 5-hydroxytryptamine 1A receptor from homogenized rat brain, using [3H]-8-OH-DPAT as the radioligand
T3 sequence (P19327 whole entry): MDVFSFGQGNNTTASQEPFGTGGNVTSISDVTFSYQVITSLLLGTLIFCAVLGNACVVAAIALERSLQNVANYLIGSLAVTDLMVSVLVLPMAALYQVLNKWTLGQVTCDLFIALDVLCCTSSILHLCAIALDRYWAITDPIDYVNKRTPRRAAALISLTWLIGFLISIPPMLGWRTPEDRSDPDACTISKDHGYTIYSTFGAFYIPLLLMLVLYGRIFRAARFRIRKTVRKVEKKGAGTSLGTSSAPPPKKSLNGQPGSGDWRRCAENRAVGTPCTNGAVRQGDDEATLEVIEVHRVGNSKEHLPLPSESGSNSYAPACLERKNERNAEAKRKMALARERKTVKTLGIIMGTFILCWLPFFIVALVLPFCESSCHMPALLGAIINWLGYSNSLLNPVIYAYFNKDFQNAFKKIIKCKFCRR
Procedure, shortened: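 Whole rat brain minus brainstem and cerebellum, homogenized in 50 mM Tris pH 8.0 with 120 mM NaCl, 4 mM CaCl2 and 4 mM MgCl2. Membranes preincubated 10 min at 37 °C, then resuspended with 10 μM pargyline. Incubated in triplicate with 1 nM [3H]-8-OH-DPAT (0.1% ascorbic acid) for 15 min at 37 °C, then filtered. Nonspecific binding defined with 10 μM 5-HT. IC50 from semilog linear regression.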

D(2) dopamine receptor [23] = molecular target: T1, D(2) dopamine receptor; experiment: In vitro binding activity against dopamine receptor D2 from homogenized rat brain, using [3H]spiperone as the radioligand; procedure, shortened: as §1
D(1A) dopamine receptor [24] = molecular target: T2, D(1A) dopamine receptor; experiment: In vitro binding activity against Dopamine receptor D1 from homogenized rat brain, using [3H]SCH-23390 as the radioligand; procedure, shortened: as §2
Rattus norvegicus [25] = experiment: Effect of compound on 5-Hydroxy tryptamine accumulation upon subcutaneous administration in the hemisphere of rat brain (partial response); assay type: functional; details: sc
Rattus norvegicus [26] = experiment: Effect on motor activity in rats at a dose of 4 uM/Kg; assay type: functional

Compound: CCCN(CCC)[C@@H]1CCc2ccc(O)cc2C1
- ED50 (Rattus norvegicus [1]): inactive
- ED50 (Rattus norvegicus [2]): 0.011 µmol/kg
- ED50 (Rattus norvegicus [3]): 0.0095 µmol/kg
- ED50 (Rattus norvegicus [4]): inactive
- ED50 (Rattus norvegicus [5]): inactive
- ED50 (Rattus norvegicus [6]): inactive

Compound: CCCN(CCC)C1CCc2cccc(O)c2C1 (racemic) [8-OH-DPAT]
- IC50 (D(2) dopamine receptor [7]): 5.76 µM
- IC50 (D(1A) dopamine receptor [8]): > 100 µM

Compound: CN(C)[C@@H]1CCc2ccc3[nH]ccc3c2C1
- IC50 (D(1A) dopamine receptor [9]): 20.4 µM
- ED50 (Rattus norvegicus [10]): 0.1 µmol/kg
- ED50 (Rattus norvegicus [11]): 0.4 µmol/kg
- ED50 (Rattus norvegicus [12]): 0.4 µmol/kg
- ED50 (Rattus norvegicus [2]): 0.4 µmol/kg
- ED50 (Rattus norvegicus [13]): 2 µmol/kg
- ED50 (Rattus norvegicus [3]): 0.3 µmol/kg
- Motor activity (Rattus norvegicus [14]): 130 accumulated counts 30min-1

Compound: CN(C)[C@H]1CCc2ccc3[nH]ccc3c2C1
- IC50 (D(1A) dopamine receptor [9]): 29.2 µM
- ED50 (Rattus norvegicus [10]): 3.7 µmol/kg
- ED50 (Rattus norvegicus [11]): 3.7 µmol/kg
- ED50 (Rattus norvegicus [12]): 3.7 µmol/kg
- ED50 (Rattus norvegicus [2]): 8 µmol/kg
- ED50 (Rattus norvegicus [15]): 10 µmol/kg
- ED50 (Rattus norvegicus [3]): 4.2 µmol/kg
- Motor activity (Rattus norvegicus [16]): 22 accumulated counts 30min-1

Compound: CCCN(CCC)[C@H]1CCc2cccc(O)c2C1
- ED50 (Rattus norvegicus [17]): inactive
- ED50 (Rattus norvegicus [18]): inactive
- ED50 (Rattus norvegicus [19]): 0.077 µmol/kg
- ED50 (Rattus norvegicus [20]): 0.061 µmol/kg
- ED50 (Rattus norvegicus [6]): inactive
- ED50 (Rattus norvegicus [21]): 0.065 µmol/kg

Compound: CCN(CC)C(=O)N[C@H]1C[C@@H]2c3cccc4[nH]cc(c34)C[C@H]2N(C)C1 [TERGURIDE]
- IC50 [22]: 0.025 µM
- IC50 (D(2) dopamine receptor [23]): 0.004 µM
- IC50 (D(1A) dopamine receptor [24]): 0.069 µM

Compound: CCCN(CCC)[C@@H]1CCc2cccc(O)c2C1
- ED50 (Rattus norvegicus [17]): inactive
- ED50 (Rattus norvegicus [18]): inactive
- ED50 (Rattus norvegicus [19]): 0.05 µmol/kg
- ED50 (Rattus norvegicus [20]): 0.036 µmol/kg
- ED50 (Rattus norvegicus [6]): inactive
- ED50 (Rattus norvegicus [21]): 0.047 µmol/kg

Compound: CN(C)C1CCc2ccc3[nH]ccc3c2C1 (racemic)
- IC50 (D(1A) dopamine receptor [9]): 19.7 µM
- ED50 (Rattus norvegicus [10]): 0.2 µmol/kg
- ED50 (Rattus norvegicus [25]): 0.4 µmol/kg
- ED50 (Rattus norvegicus [12]): 0.3 µmol/kg
- ED50 (Rattus norvegicus [2]): 0.4 µmol/kg
- ED50 (Rattus norvegicus [13]): 4 µmol/kg
- ED50 (Rattus norvegicus [3]): 0.3 µmol/kg
- Motor activity (Rattus norvegicus [26]): 90 accumulated counts 30min-1
